Source: ChEMBL document CHEMBL4715840, “Antibacterial activity of lipo-α/sulfono-γ-AA hybrid peptides” (Eur J Med Chem, 2020)
Converted amounts (≈) assume the structure as drawn. The source made the active and inactive calls. The rule behind the calls is not given here.

Key:
[1] = Hemolytic activity against RBC (unknown origin); format: ADME, cell-based, Erythrocyte; settings: red blood cells (erythrocytes)
[2] = Selectivity index, ratio of HC50 for human RBC to MIC for methicillin-resistant Staphylococcus aureus ATCC 33591; format: toxicity; settings: human red blood cells, read-out: Selectivity Index
Staphylococcus aureus [3] = test: Antibacterial activity against methicillin-resistant Staphylococcus aureus ATCC 33591 incubated for 12 to 16 hrs by microtiter method; format: functional; settings: time 12-16 hrs
Method in brief: (§1)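 Single colony grown overnight at 37 °C in TSB, diluted 100-fold and grown to mid-log phase. Equal volumes of cell suspension and peptide serial dilutions in TSB were combined and incubated 37 °C for 12-16 h. Growth read as absorbance at 600 nm. MIC taken as the lowest concentration inhibiting growth. Three repeats, each in duplicate.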

[4] = tested on: Staphylococcus epidermidis; test: Antibacterial activity against methicillin-resistant Staphylococcus epidermidis RP62A incubated for 12 to 16 hrs by microtiter method; format: functional; settings: time 12-16 hrs; method in brief: as §1
Enterococcus faecalis = test: Antibacterial activity against Enterococcus faecalis ATCC 700802 incubated for 12 to 16 hrs by microtiter method; format: functional; settings: time 12-16 hrs
Method in brief: (§2)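 Single colonies grown overnight in TSB at 37 °C, diluted 100-fold and grown to mid-log phase. Equal volumes of bacterial suspension and peptide dilutions in TSB mixed and incubated 37 °C for 12-16 h. Growth read as absorbance at 600 nm. MIC taken as lowest concentration inhibiting growth. Three repeats, duplicates each.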

Escherichia coli [5] = test: Antibacterial activity against Escherichia coli ATCC 25922 incubated for 12 to 16 hrs by microtiter method; format: functional; settings: time 12-16 hrs; method in brief: as §2
Pseudomonas aeruginosa = test: Antibacterial activity against Pseudomonas aeruginosa ATCC 27853 incubated for 12 to 16 hrs by microtiter method; format: functional; settings: time 12-16 hrs; method in brief: as §2
Cell membrane [6] = test: Induction of membrane disruption in methicillin-resistant Staphylococcus aureus ATCC 33591 at 250 ug/ml measured for 30 mins by DiSC35 dye based fluorescence assay; format: subcellular; settings: dose 250.0 µg/ml
Method in brief: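 Mid-log cells washed with 5 mM HEPES and 5 mM glucose. Resuspended at 10^8 CFU/mL in 5 mM glucose, 5 mM HEPES and 100 mM KCl mixed 1:1:1, with 2 µM DiSC3(5), at 37 °C. Fluorescence (ex 622, em 670 nm) followed for 30 min. Peptide at 250 µg/mL added once the minimum was reached, about 20 min. Untreated culture as negative control. At least three repeats in duplicate.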

Cell membrane [7] = test: Induction of membrane disruption in Escherichia coli at 250 ug/ml measured for 30 mins by DiSC35 dye based fluorescence assay; format: subcellular; settings: dose 250.0 µg/ml
Cell membrane [8] = test: Induction of membrane disruption in Escherichia coli at 6 ug/ml measured after 2 hrs by DAPI/propidium iodide staining based fluorescence microscopic analysis; settings: dose 6.0 µg/ml
Method in brief: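 Mid-log bacteria exposed to peptide for 2 h at 37 °C, then centrifuged at 5000g for 15 min and washed with PBS. Stained with PI (5 µg/mL), washed three times in PBS, then stained with DAPI (10 µg/mL), each stain 15 min on ice in the dark. Viewed by fluorescence microscopy with a 100X oil objective.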

Escherichia coli [9] = test: Bactericidal activity against Escherichia coli ATCC 25922 at 25 to 50 ug/ml measured after 60 mins by time-kill assay; format: functional, organism-based; settings: dose 25-50 µg/ml
Method in brief: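 Mid-log TSB cultures at 37 °C diluted to 1 × 10^6 CFU/mL and exposed to 12.5, 25 or 50 µg/mL peptide for 10 min, 30 min, 1 h and 2 h. Aliquots diluted 102 to 104-fold and plated. Colonies counted after overnight incubation at 37 °C and plotted against exposure time.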

Staphylococcus aureus [10] = test: Bactericidal activity against methicillin-resistant Staphylococcus aureus ATCC 33591 at 50 ug/ml measured after 10 mins by time-kill assay; format: functional, organism-based
Method in brief: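 Cells grown in TSB at 37 °C to mid-log phase, diluted to 1 × 10^6 CFU/mL, then exposed to peptide at 12.5, 25 or 50 µg/mL for 10 min, 30 min, 1 h and 2 h. Samples diluted 102 to 104-fold and plated. Colonies counted after overnight growth at 37 °C and plotted against exposure time.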

Cell membrane [11] = test: Induction of membrane disruption in methicillin-resistant Staphylococcus aureus ATCC 33591 at 6 ug/ml measured after 2 hrs by DAPI/propidium iodide staining based fluorescence microscopic analysis; format: subcellular; settings: dose 6.0 µg/ml
Method in brief: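 Mid-log cells exposed to peptide at 37 °C for 2 h. Methods give 10 µg/mL; the legend gives 6 µg/mL. Cells pelleted at 5000g for 15 min and washed in PBS. Stained with PI (5 µg/mL), washed three times in PBS, then stained with DAPI (10 µg/mL), each stain 15 min on ice in the dark. Imaged with a 100X oil objective. Untreated cells as control.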

CCCCCCCCCCCCCCCC(=O)N[C@@H](CCCCN)C(=O)N[C@@H](CCCCN)CN(CC(=O)N[C@@H](CCCCN)CN(CC(N)=O)S(=O)(=O)Cc1ccccc1)S(=O)(=O)Cc1ccccc1
HC50 [1]: 50 µg/mL | selectivity ratio [2]: 25 | MIC (Staphylococcus aureus [3]): 2 mg/L (≈ 1.93 µM) | MIC [4]: 5 mg/L (≈ 4.83 µM) | MIC (Enterococcus faecalis): 5 mg/L (≈ 4.83 µM) | MIC (Escherichia coli [5]): 8 mg/L (≈ 7.73 µM) | MIC (Pseudomonas aeruginosa): 8 mg/L (≈ 7.73 µM)

CCCCCCCCCCCCCC(=O)N[C@@H](CCCCN)C(=O)N[C@@H](CCCCN)CN(CC(N)=O)S(=O)(=O)Cc1ccccc1
HC50 [1]: 125 µg/mL | Activity (Cell membrane [6]): Active | selectivity ratio [2]: 25 | Activity (Cell membrane [7]): Active | MIC (Staphylococcus aureus [3]): 5 mg/L (≈ 7.34 µM) | MIC [4]: 5 mg/L (≈ 7.34 µM) | MIC (Enterococcus faecalis): 5 mg/L (≈ 7.34 µM) | Activity (Cell membrane [8]): Active | MIC (Escherichia coli [5]): 2 mg/L (≈ 2.94 µM) | MIC (Pseudomonas aeruginosa): 5 mg/L (≈ 7.34 µM) | Activity (Escherichia coli [9]): Active | Activity (Staphylococcus aureus [10]): Active | Activity (Cell membrane [11]): Active

CCCCCCCCCCCCCCCCNC(=O)CN(C[C@H](CCCCN)NC(=O)[C@@H](N)CCCCN)S(=O)(=O)Cc1ccccc1
MIC (Staphylococcus aureus [3]): 5 mg/L (≈ 7.19 µM) | MIC [4]: 20 mg/L (≈ 28.8 µM) | MIC (Enterococcus faecalis): 5 mg/L (≈ 7.19 µM) | MIC (Escherichia coli [5]): 5 mg/L (≈ 7.19 µM) | MIC (Pseudomonas aeruginosa): > 50 mg/L

CCCCCCCCCCCCCCCC(=O)N[C@@H](CCCCN)CN(CC(N)=O)S(=O)(=O)Cc1ccccc1
MIC (Staphylococcus aureus [3]): 5 mg/L (≈ 8.61 µM) | MIC [4]: 8 mg/L (≈ 13.8 µM) | MIC (Enterococcus faecalis): 5 mg/L (≈ 8.61 µM) | MIC (Escherichia coli [5]): > 50 mg/L | MIC (Pseudomonas aeruginosa): > 50 mg/L

CCCCCCCCCCCCCC(=O)N[C@@H](CCCCN)C(=O)N[C@@H](CCCCN)CN(CC(=O)N[C@@H](CCCCN)CN(CC(N)=O)S(=O)(=O)Cc1ccccc1)S(=O)(=O)Cc1ccccc1
HC50 [1]: 100 µg/mL | selectivity ratio [2]: 50 | MIC (Staphylococcus aureus [3]): 2 mg/L (≈ 1.99 µM) | MIC [4]: 5 mg/L (≈ 4.97 µM) | MIC (Enterococcus faecalis): 8 mg/L (≈ 7.95 µM) | MIC (Escherichia coli [5]): 5 mg/L (≈ 4.97 µM) | MIC (Pseudomonas aeruginosa): 5 mg/L (≈ 4.97 µM)

CCCCCCCCCCCCCCCCCC(=O)N[C@@H](CCCCN)C(=O)N[C@@H](CCCCN)CN(CC(N)=O)S(=O)(=O)Cc1ccccc1
MIC (Staphylococcus aureus [3]): 2 mg/L (≈ 2.71 µM) | MIC [4]: 20 mg/L (≈ 27.1 µM) | MIC (Enterococcus faecalis): 5 mg/L (≈ 6.78 µM) | MIC (Escherichia coli [5]): > 50 mg/L | MIC (Pseudomonas aeruginosa): > 50 mg/L

CCCCCCCCCCCCCCCC(=O)N[C@@H](CCCCN)CN(CC(=O)N[C@@H](CCCCN)CN(CC(N)=O)S(=O)(=O)Cc1ccccc1)S(=O)(=O)Cc1ccccc1
MIC (Staphylococcus aureus [3]): 8 mg/L (≈ 8.83 µM) | MIC [4]: 20 mg/L (≈ 22.1 µM) | MIC (Enterococcus faecalis): 8 mg/L (≈ 8.83 µM) | MIC (Escherichia coli [5]): > 50 mg/L | MIC (Pseudomonas aeruginosa): > 50 mg/L

CCCCCCCCCCCC(=O)N[C@@H](CCCCN)C(=O)N[C@@H](CCCCN)CN(CC(N)=O)S(=O)(=O)Cc1ccccc1
MIC (Staphylococcus aureus [3]): 20 mg/L (≈ 30.6 µM) | MIC [4]: 20 mg/L (≈ 30.6 µM) | MIC (Enterococcus faecalis): > 50 mg/L | MIC (Escherichia coli [5]): 5 mg/L (≈ 7.66 µM) | MIC (Pseudomonas aeruginosa): 8 mg/L (≈ 12.3 µM)

CCCCCCCCCCCCCCCCNC(=O)CN(C[C@@H](N)CCCCN)S(=O)(=O)Cc1ccccc1
MIC (Staphylococcus aureus [3]): 5 mg/L (≈ 8.82 µM) | MIC [4]: 20 mg/L (≈ 35.3 µM) | MIC (Enterococcus faecalis): 5 mg/L (≈ 8.82 µM) | MIC (Escherichia coli [5]): 5 mg/L (≈ 8.82 µM) | MIC (Pseudomonas aeruginosa): > 50 mg/L

CCCCCCCCCCCCCCCC(=O)N[C@@H](CCCCN)C(=O)N[C@@H](CCCCN)CN(CC(N)=O)S(=O)(=O)Cc1ccccc1
MIC (Staphylococcus aureus [3]): 5 mg/L (≈ 7.05 µM) | MIC [4]: 5 mg/L (≈ 7.05 µM) | MIC (Enterococcus faecalis): 5 mg/L (≈ 7.05 µM) | MIC (Escherichia coli [5]): 5 mg/L (≈ 7.05 µM) | MIC (Pseudomonas aeruginosa): 20 mg/L (≈ 28.2 µM)

CCCCCCCCCC(=O)N[C@@H](CCCCN)C(=O)N[C@@H](CCCCN)CN(CC(N)=O)S(=O)(=O)Cc1ccccc1
MIC (Staphylococcus aureus [3]): > 50 mg/L | MIC [4]: > 50 mg/L | MIC (Enterococcus faecalis): > 50 mg/L | MIC (Escherichia coli [5]): > 50 mg/L | MIC (Pseudomonas aeruginosa): > 50 mg/L
